APJ antagonist – blocks the human apelin receptor APJ; P35414; inhibition, % at 20 µM; CHO-K1 APJ beta-arrestin complementation, luminescence; 0.32% of 330,000 active; AID 2521;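 active = inhibition above about 40% at 20 µM, limit read from the data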;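 also: cells challenged with 10 nM apelin-13 agonist together with compound; plate controls were apelin-13 plus DMSO wells for no effect and DMSO wells lacking apelin-13 for full effect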
APJ ag – agonists of human APJ apelin receptor; P35414; CHO-K1 APJ PathHunter beta-arrestin, luminescence; 0% DMSO wells, 100% apelin; activation, % at 20 µM; 0.11% of 330,000 active;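 active = activation more than six SD over the plate average, tested at 20 µM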;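 also: 0% = DMSO alone and 100% = apelin-13 at 10 nM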
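Assay system – PathHunter CHO-K1 APJ (AGTRL-1) beta-arrestin reporter cells · Compound – one dose, 20 µM compound, 1% DMSO · Timing – compound 90 min 25 °C, reagent 1 h · Measured by – luminescence from split beta-galactosidase complementation, Galacton Star/Emerald II substrate · Measure – beta-arrestin recruitment to APJ as agonist activity, luminescent signal · Benchmarks – DMSO vs Apelin-13 10 nM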
CXCR6 block – inhibitors of human CXCR6 receptor | CHO-K1 PathHunter CXCR6 beta-arrestin, luminescence | inhibition, % at 20 µM | 0.36% of 360,000 active | AID 602244; in the data active = inhibition above about 34%, passing the limit was not always enough;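 also: antagonist mode with CXCL16 agonist at 10 nM final; 0% = 10 nM CXCL16 with DMSO and 100% = unstimulated wells without agonist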
Target sequence (O00574 whole entry, looked up): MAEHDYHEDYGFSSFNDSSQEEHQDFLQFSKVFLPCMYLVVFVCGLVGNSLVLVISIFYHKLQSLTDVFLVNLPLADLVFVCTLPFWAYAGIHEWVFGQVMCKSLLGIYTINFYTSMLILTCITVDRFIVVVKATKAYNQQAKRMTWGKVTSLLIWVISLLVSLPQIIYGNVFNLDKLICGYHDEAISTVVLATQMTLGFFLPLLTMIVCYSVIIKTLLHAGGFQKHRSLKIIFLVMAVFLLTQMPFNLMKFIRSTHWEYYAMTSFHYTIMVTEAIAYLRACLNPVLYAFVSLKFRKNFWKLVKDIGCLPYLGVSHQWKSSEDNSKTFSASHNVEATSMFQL
EBI2 antag – blocks human EBI2 receptor beta-arrestin signaling. P32249. EBI2 beta-arrestin recruitment, luminescence, 7a,25-OHC stimulated. inhibition, % at 5 µM. 0.81% of 360,000 active. AID 651636; in the data active = inhibition above about 38%;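 also: enzyme fragment complementation signal reports receptor beta-arrestin coupling in cells; 0% = agonist plus DMSO wells and 100% = wells without agonist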
CCR6 antagonist – antagonists of human CCR6 receptor; AID 493098; P51684; CHO-K1 CCR6 PathHunter beta-arrestin, luminescence, CCL20-stimulated; inhibition, % at 20 µM; 0.49% of 340,000 active;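 active = compounds whose inhibition of the agonist-driven luminescence signal at 20 µM reaches about 50%, limit read from the data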;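 also: cells stimulated with CCL20 at 14 nM final; plate controls were DMSO with CCL20 for no effect and DMSO without agonist for full effect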
APJ antag conf – APJ receptor antagonism confirmation | shares compounds with APJ antagonist | APJ beta-arrestin recruitment, luminescence, antagonist mode | inhibition, % at 20 µM | 66% of 950 active; in the data active = inhibition above about 50%
Starred values were filed as active, the others as inactive. Rows were chosen to be rich in hits. Some 1.5% of all compounds tested hit in one or more screens of this group.

For Cc1ccc(C(=O)COC(=O)CN2C(=O)C3CC=CCC3C2=O)cc1[N+](=O)[O-] (centres undefined) the results were APJ antagonist 45*, APJ ag -22, CXCR6 block 3, EBI2 antag -1, CCR6 antagonist 28 and APJ antag conf 79*.
`CC(C)OCc1ccc(C(=O)N2CCN(S(=O)(=O)c3ccc(Br)s3)CC2)cc1` gave APJ antagonist -3, APJ ag -2, CXCR6 block -7, EBI2 antag 34 and CCR6 antagonist 0.
For CCc1ccc(NC(=O)C2CCN(S(=O)(=O)c3ccc4c(c3)N(C(C)=O)CCO4)CC2)cc1 the results were APJ antagonist 21, APJ ag -7, CXCR6 block 2, EBI2 antag 6 and CCR6 antagonist 11.
COc1ccc2c(c1)[C@H]1[C@H](CO2)[C@H](c2ccccc2)[C@]2(C)C(=O)N[C@@H](C)C(=O)N12 was read as APJ antagonist 42*, APJ ag -9 and APJ antag conf 47.
`CC(C)(C)c1ccc(C(=O)N2CCC2(C)C(=O)NS(=O)(=O)c2ccc(C#N)cc2)cc1` (centres undefined) gave CXCR6 block 2 and EBI2 antag -8.
Screening CC1=C/C(=C(/c2cc(C)c(O)c(Br)c2)c2ccccc2S(=O)(=O)O)C=C(Br)C1=O returned APJ antagonist 46*, APJ ag -11, CXCR6 block 43*, EBI2 antag 16, CCR6 antagonist 64* and APJ antag conf 86*.
Screening COc1ccc2c(c1)C(=O)[C@H](O)[C@@H](c1ccc(OC)c(Br)c1)O2 returned APJ antagonist 58*, APJ ag -21, CCR6 antagonist 62* and APJ antag conf 103*.
Screening Cn1cccc1Cc1nnc(SCC(=O)NCc2ccc(F)cc2)n1-c1ccc(F)cc1 returned APJ antagonist 58*, APJ ag -1, CXCR6 block -1, EBI2 antag 19, CCR6 antagonist -2 and APJ antag conf 14.
For CC(C)C(NC(=O)c1ccccc1)C(=O)N1CCN(C/C=C/c2ccccc2)CC1 (centres undefined) the results were APJ antagonist 6, APJ ag -2, CXCR6 block 9, EBI2 antag 22 and CCR6 antagonist 3.
For C=CCn1c(-c2cccc3ccccc23)n[nH]c1=S the results were APJ antagonist 43*, APJ ag -2, CXCR6 block 4, EBI2 antag 13, CCR6 antagonist -18 and APJ antag conf 15.
`O=[N+]([O-])c1cccc(Cl)c1NCCNc1ncc(C(F)(F)F)cc1Cl` gave APJ antagonist 43*, APJ ag -2, CXCR6 block 5, EBI2 antag 2, CCR6 antagonist 16 and APJ antag conf 31.
O=C(COC(=O)c1ccco1)c1ccc(S(=O)(=O)N2CCCCC2)cc1 was read as APJ antagonist 57*, APJ ag -28, CXCR6 block 30, EBI2 antag 4, CCR6 antagonist 48 and APJ antag conf 65*.
`O=C(O)c1cnn(-c2nc(-c3ccc(F)cc3)cs2)c1C(F)(F)F` gave APJ antagonist 2, APJ ag -1, CXCR6 block -3, EBI2 antag 2 and CCR6 antagonist 12.
Screening Cc1ccc(C(=O)CNc2ccccc2C)cc1 returned APJ antagonist 76*, APJ ag -15, CXCR6 block 58*, EBI2 antag 0, CCR6 antagonist 86* and APJ antag conf 120*.
For O=C(CSc1ccsc1[N+](=O)[O-])N1CCN(c2ccccn2)CC1 the results were APJ antagonist 14, APJ ag -3, CXCR6 block 2, EBI2 antag -19 and CCR6 antagonist 10.
Screening CCOC(=O)C1=NNC(C(=O)c2ccc(Cl)cc2)C1c1ccccc1 (centres undefined) returned APJ antagonist 49*, APJ ag -11, CXCR6 block 9, EBI2 antag 15, CCR6 antagonist 41 and APJ antag conf 75*.
`Cc1ccc(C(=O)O)cc1NC(=S)NC(=O)c1ccc([N+](=O)[O-])c(C)c1` gave APJ antagonist 40*, APJ ag -5, CXCR6 block 30, EBI2 antag 17, CCR6 antagonist 41 and APJ antag conf 37.
Screening COc1cc(/C=C2/SC(=S)N(C)C2=O)ccc1OC(=O)c1ccco1 returned APJ antagonist 46*, APJ ag -5, CXCR6 block 28, EBI2 antag 0, CCR6 antagonist 49 and APJ antag conf 48.
Screening COC(=O)CCS(=O)(=O)c1nc(-c2ccccc2)cc(C(F)(F)F)n1 returned APJ antagonist -9, APJ ag -2, CXCR6 block 30, EBI2 antag 21 and CCR6 antagonist 11.
Cc1ccc(C(=O)COC(=O)CCN2C(=O)C3C4CCC(C4)C3C2=O)cc1[N+](=O)[O-] (centres undefined) was read as APJ antagonist 50*, APJ ag -23, CXCR6 block 16, EBI2 antag 19, CCR6 antagonist 25 and APJ antag conf 44.
For O=C(C1=C(O)C(=O)N(CCN2CCOCC2)C1c1ccco1)c1cc2ccccc2o1 (centres undefined) the results were APJ antagonist 50*, APJ ag -24, CXCR6 block 26, EBI2 antag 10, CCR6 antagonist 14 and APJ antag conf 41.
Screening CCCNc1ncnc2c1cnn2C1CCCCO1 (centres undefined) returned CXCR6 block -1, EBI2 antag 7 and CCR6 antagonist 4.
For S=C1NCCc2ccccc2C1c1ccccc1Cl (centres undefined) the results were APJ antagonist 44*, APJ ag -11, CXCR6 block 35, EBI2 antag 9, CCR6 antagonist 52* and APJ antag conf 87*.
`O=C1OCC(CO)(CO)N=C1NNc1ccc(Cl)c(Cl)c1` gave APJ antagonist 55*, APJ ag -9, CXCR6 block 24, EBI2 antag 7, CCR6 antagonist 35 and APJ antag conf 67*.
`CCOC(=O)c1c(C)[nH]c(C)c1C(=O)COC(=O)Cc1ccc(OC)c(OC)c1` gave APJ antagonist -3, APJ ag -3, CXCR6 block 3, EBI2 antag -6 and CCR6 antagonist 14.
For CN(c1ccccc1)S(=O)(=O)c1cccc(NC(=O)CCN2C(=O)C3CCCCC3C2=O)c1 (centres undefined) the results were APJ antagonist 6, APJ ag -1, CXCR6 block 2, EBI2 antag 1 and CCR6 antagonist 2.
`O=C(CCC(=O)OCC(=O)c1cccc([N+](=O)[O-])c1)Nc1cccc(Cl)c1Cl` gave APJ antagonist 41*, APJ ag -14, CXCR6 block 26, EBI2 antag 7, CCR6 antagonist 62* and APJ antag conf 81*.

Source: PubChem BioAssay (Sanford-Burnham Center for Chemical Genomics)
